What was measured:
Conditions in all cases: in vivo
Homo sapiens [1] = assay: Renal clearance in human with creatinine clearance of => 80 ml/min assessed as RO4957463 level at 1500 mg, iv administered as single dose after 24 hrs; type: ADME, organism-based, Kidney
How it was run: (§1)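 Single 1,500 mg i.v. infusion over 60 min, with 8 subjects per renal-function group (CL_CR by Cockcroft-Gault at screening). Urine was collected at 0–6, 6–12 and 12–24 h, volume and pH recorded, and aliquots mixed 1:1 with 0.5 M MOPS. Samples were frozen at −70°C, protected from light, and assayed by a validated method. CL_R = A_e24/AUC₂₄.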

Homo sapiens [2] = assay: Renal clearance in human with creatinine clearance of 50-79 ml/min assessed as RO4957463 level at 1500 mg, iv administered as single dose after 24 hrs; type: ADME, organism-based, Kidney; how it was run: as §1
Homo sapiens [3] = assay: Renal clearance in human with creatinine clearance of 30-49 ml/min assessed as RO4957463 level at 1500 mg, iv administered as single dose after 24 hrs; type: ADME, organism-based, Kidney
How it was run: (§2)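 After a single 1,500 mg i.v. infusion over 60 min, urine was collected 0–6, 6–12 and 12–24 h post-dose, with volume and pH recorded. Aliquots were mixed 1:1 with 0.5 M MOPS, protected from light and frozen at −70°C. Parent and metabolite were assayed by a validated method. CLR = Ae24/plasma AUC24. n = 8 per group, mean ± SD.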

Homo sapiens [4] = assay: Renal clearance in human with creatinine clearance of =< 30 ml/min assessed as RO4957463 level at 1500 mg, iv administered as single dose after 24 hrs; type: ADME, organism-based, Kidney; how it was run: as §1
Homo sapiens [5] = assay: Drug excretion in human with creatinine clearance of => 80 ml/min assessed as RO4957463 level at 1500 mg, iv administered as single dose after 24 hrs; type: ADME, organism-based; how it was run: as §2
Homo sapiens [6] = assay: Drug excretion in human with creatinine clearance of 50-79 ml/min assessed as RO4957463 level at 1500 mg, iv administered as single dose after 24 hrs; type: ADME, organism-based; how it was run: as §2
Homo sapiens [7] = assay: Drug excretion in human with creatinine clearance of 30-49 ml/min assessed as RO4957463 level at 1500 mg, iv administered as single dose after 24 hrs; type: ADME, organism-based; how it was run: as §2
Homo sapiens [8] = assay: Drug excretion in human with creatinine clearance of =< 30 ml/min assessed as RO4957463 level at 1500 mg, iv administered as single dose after 24 hrs; type: ADME, organism-based; how it was run: as §2
Homo sapiens [9] = assay: Dose normalized excretion in human with creatinine clearance of => 80 ml/min assessed as RO4957463 level at 1500 mg, iv administered as single dose after 24 hrs; type: ADME, organism-based; how it was run: as §2
Homo sapiens [10] = assay: Dose normalized excretion in human with creatinine clearance of 50-79 ml/min assessed as RO4957463 level at 1500 mg, iv administered as single dose after 24 hrs; type: ADME, organism-based; how it was run: as §2
Homo sapiens [11] = assay: Dose normalized excretion in human with creatinine clearance of 30-49 ml/min assessed as RO4957463 level at 1500 mg, iv administered as single dose after 24 hrs; type: ADME, organism-based; how it was run: as §2
Homo sapiens [12] = assay: Dose normalized excretion in human with creatinine clearance of =< 30 ml/min assessed as RO4957463 level at 1500 mg, iv administered as single dose after 24 hrs; type: ADME, organism-based; how it was run: as §2

CL_renal (Homo sapiens [1]): 13.2 L/h
CL_renal (Homo sapiens [2]): 8.27 L/h
CL_renal (Homo sapiens [3]): 3.91 L/h
CL_renal (Homo sapiens [4]): 1.01 L/h
Activity (Homo sapiens [5]): 240 mg
Activity (Homo sapiens [6]): 279 mg
Activity (Homo sapiens [7]): 281 mg
Activity (Homo sapiens [8]): 194 mg
Activity (Homo sapiens [9]): 16%
Activity (Homo sapiens [10]): 18.6%
Activity (Homo sapiens [11]): 18.7%
Activity (Homo sapiens [12]): 13.1%
SMILES: C[C@@H]1[C@H]([C@H](C(=O)O)[C@@H](C)O)N=C(C(=O)O)[C@H]1S[C@H]1C[C@@H](C(=O)N2CC[C@H](NC(=O)CNC(=N)N)C2)N(C)C1

Source: ChEMBL document CHEMBL1275441, “Effect of impaired renal function on the pharmacokinetics of tomopenem (RO4908463/CS-023), a novel carbapenem” (Antimicrob Agents Chemother, 2008)
